Screens deposited in PubChem BioAssay by several laboratories.
Hits are enriched below; roughly 1.9% of the tested compounds scored in any of these assays.
Casp6 inh = inhibitors of human caspase-6 | P55212 | purified caspase-6, Z-VEID-R110 cleavage fluorescence | inhibition, % at 12.5 µM | actives 0.53% (n = 350,000) | AID 686996;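 active means mean inhibition across replicates at least about 35%, with every replicate also reaching that limit, limit read from the data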;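 further: 0% = median of neutral control wells and 100% = no fluorescence left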
Target sequence (P55212 24-179 limits assumed): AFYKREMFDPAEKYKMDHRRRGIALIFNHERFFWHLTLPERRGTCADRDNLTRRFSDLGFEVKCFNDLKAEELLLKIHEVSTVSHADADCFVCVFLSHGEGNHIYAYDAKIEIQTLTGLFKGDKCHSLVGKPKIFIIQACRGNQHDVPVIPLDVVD
Target sequence (P55212 194-293 limits assumed): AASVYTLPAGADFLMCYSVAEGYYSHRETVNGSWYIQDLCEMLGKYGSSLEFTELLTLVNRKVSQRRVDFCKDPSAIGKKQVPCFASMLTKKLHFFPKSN
TDP2 inh = TDP2 (human) inhibition, absorbance primary screen. O95551. recombinant TDP2, T5PNP hydrolysis, p-nitrophenol absorbance 415 nm. inhibition, % at 12.8 µM. actives 0.34% (n = 370,000). AID 720702;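 active means inhibition above the mean of all tested compounds plus 3 SD, set per campaign, cut at about 25% in these data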;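 further: 0% = DMSO with enzyme and 100% = buffer with substrate but no TDP2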
Target sequence (O95551 whole entry, looked up): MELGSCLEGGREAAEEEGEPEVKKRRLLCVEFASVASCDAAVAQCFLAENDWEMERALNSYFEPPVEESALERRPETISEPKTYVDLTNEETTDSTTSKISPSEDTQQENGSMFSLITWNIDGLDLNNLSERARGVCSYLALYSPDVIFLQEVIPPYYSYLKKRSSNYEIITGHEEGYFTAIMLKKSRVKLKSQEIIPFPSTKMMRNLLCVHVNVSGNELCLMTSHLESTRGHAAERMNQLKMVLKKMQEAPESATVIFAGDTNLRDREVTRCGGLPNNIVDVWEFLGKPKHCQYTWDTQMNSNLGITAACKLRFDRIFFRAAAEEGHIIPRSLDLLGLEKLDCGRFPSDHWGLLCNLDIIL
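System: recombinant human TDP2 / Amount: 120 nM TDP2 per well / Also added: 5 mM T5PNP chromogenic substrate / Doses: 12.8 µM single point, 1% DMSO / Incubation: 2 h at 37 °C / Detection: p-Nitrophenol epi absorbance / Evaluation: % inhibition relative to enzyme-containing and enzyme-free wells / Repeats: singlicate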
LEDGF integ inh = blocks HIV-1 LEDGF/p75-dependent DNA integration; TR-FRET IN-LEDGF/p75 DNA integration, Eu/Cy5; inhibition, % at 3.7 µM; actives 0.64% (n = 370,000); AID 743269;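 active means inhibition above the screen-wide mean plus 3 SD, cut at about 13% in these data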;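 further: signal is the Cy5 over europium emission ratio at 671 and 618 nm; 0% = plate median of compound wells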
UHRF1 MBD2 ctr = UHRF1 methyl-DNA binding inhibition; Q96T88; UHRF1 binding to methylated oligo, TR-FRET; inhibition, % at 4.4 µM; actives 0.75% (n = 370,000); in the data active means inhibition above about 21%;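 further: UHRF1 SRA domain binding a hemimethylated CpG hairpin DNA probe; 0% = median of test compound wells and 100% = reference inhibitor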
NSD2 HMT inh = NSD2 (human) methyltransferase inhibition | actives 0.54% (n = 310,000) | inhibition, % at 12.5 µM | NSD2 peptide methylation, AlphaScreen, 120 min | O96028; in the data active means inhibition above about 50%
MBD2 DNA inh = MBD2-methylated oligo binding inhibition | TR-FRET, MBD2 binding to methylated oligonucleotide | inhibition, % at 4.4 µM | actives 0.31% (n = 370,000); in the data active means inhibition above about 13%
An asterisk follows results filed as active; nt = not tested or not shown.

SMILES | Casp6 inh | TDP2 inh | LEDGF integ inh | UHRF1 MBD2 ctr | NSD2 HMT inh | MBD2 DNA inh
O=C(Cc1ccccc1)NN1C(=O)C2C3C=CC([C@@H]2C1=O)C31CC1 (stereo partly drawn) | -2 | 10 | -1 | -1 | 1 | -5
CCC(=O)N(C)C[C@@H]1Oc2ncc(C3=CCCC3)cc2C(=O)N([C@@H](C)CO)C[C@@H]1C | -2 | nt | nt | nt | nt | nt
CN(C)c1ncnc2c1ncn2[C@H]1CN(Cc2ccc(F)cc2)C[C@@H](CO)O1 | 1 | 0 | 4 | -2 | 13 | 0
CC(C)[Si](C#CCCCC#N)(O[C@H](c1ccccc1)c1cn(Cc2cccc(Cl)c2)nn1)C(C)C | -3 | nt | nt | nt | nt | nt
N#Cc1ccc(-c2nc3ccc(Br)cn3c2Cc2ccccc2)cc1 | 2 | -5 | -5 | 22* | nt | 7
COc1ccc(CCC(=O)Nc2ccc(N3CCOCC3)cc2)cc1 | nt | 13 | 4 | 31* | -2 | 13
O=Cc1cn(CC(=O)Nc2ccc3c(c2)OCO3)c2ccccc12 | -3 | 5 | -4 | 35* | 1 | 6
O=C(NCC(F)(F)F)[C@@H]1[C@@H](CO)[C@@H]2Cn3c(ccc(-c4cccnc4)c3=O)[C@H]1N2Cc1ccccc1 | -2 | nt | nt | nt | nt | nt
O=C(CSc1nnc2ccccn12)NC(=O)c1ccccc1Cl | 39* | -4 | -2 | 5 | 1 | -3
COc1ccc(N(CC(=O)NC2CC3CCC2C3)S(=O)(=O)c2ccc(C)cc2)cc1Cl (stereo not drawn) | 1 | -10 | 2 | 22* | -1 | 5
Cc1ccc(CN(Cc2ccco2)C(=S)NCC(=O)O)cc1 | nt | -12 | 0 | 22* | 5 | 6
Cc1noc(C)c1S(=O)(=O)Nc1ccc2c(c1)C(=O)N([C@@H](C)CO)C[C@@H](C)[C@H](CN(C)Cc1ccc(Cl)c(Cl)c1)OCCCC[C@@H](C)O2 | 78* | nt | nt | nt | nt | nt
CO[C@@H]1CN(C)C(=O)c2ccc(NC(=O)C3CCC3)cc2OC[C@H](C)N(C(=O)NC(C)C)C[C@H]1C | 1 | nt | nt | nt | nt | nt
CC(=O)Nc1cccc(NC(=O)c2cc([N+](=O)[O-])ccc2N2CCCCC2)c1 | 36* | 3 | -4 | -1 | 1 | 0
O=C1NC[C@@H](CCCCN2CCN(CCc3ccc(O)cc3)C(=O)C2=O)N(CCc2ccc(O)cc2)C1=O | 40* | 2 | 2 | 3 | nt | -2
O=C(CCCCCN1C(=O)C2C3C=CC(C3)C2C1=O)Nc1ccc(Cl)cc1 (stereo not drawn) | nt | 1 | -1 | -1 | -4 | -10
Cc1ccc(S(=O)(=O)N2CCN(C(=O)COC(=O)CCc3ccccc3)CC2)c(C)c1 | 0 | 8 | -3 | 13 | 1 | 7
O=C(C[C@H]1CC[C@H]2[C@@H](COC[C@H](O)CN2C(=O)Nc2cc(Cl)cc(Cl)c2)O1)NCC1CCCCC1 | 0 | nt | nt | nt | nt | nt
COc1ccc(S(=O)(=O)Nc2ccccc2)cc1 | 2 | 15 | 1 | -2 | -2 | -6
O=S(=O)(c1ccc(Cl)nc1)N1CCCc2ccccc21 | nt | 5 | -1 | 0 | -6 | 6
Cc1ccc(N=Cc2ccc(O)cc2O)cc1F | nt | -20 | 37* | -2 | nt | -9
COc1ccccc1-c1ccc([C@H]2[C@@H](CO)N(C(=O)c3cccc(F)c3)[C@H]2C#N)cc1 | 0 | nt | nt | nt | nt | nt
O=C(Nc1ccc(OC(=O)c2cccs2)cc1)c1ccco1 | nt | 10 | 1 | 24* | 2 | 10
CC(=O)N1c2ccc(S(=O)(=O)N3c4ccccc4CC3C)cc2CC1C (stereo not drawn) | -1 | 8 | 1 | -2 | -1 | -1
Cc1nn(-c2ccccc2)c2c1C(c1ccc(F)cc1F)C(C#N)=C(N)O2 (stereo not drawn) | nt | 62* | 9 | 4 | 8 | -3
SMILES | Casp6 inh | TDP2 inh | LEDGF integ inh | UHRF1 MBD2 ctr | NSD2 HMT inh | MBD2 DNA inh
COCc1cc(C)nc(OCC(=O)N/N=C/c2ccc(OC)c(O)c2)c1C#N | -2 | 4 | -2 | 36* | 0 | -2
O=C1C2=C(c3ccccc31)[N+](=O)C1CCCCC1N2[O-] (stereo not drawn) | nt | 25* | 6 | -16 | 9 | -12
COC(=O)c1ccc2nc(-c3ccccc3)c(Cc3ccccc3)n2c1 | 3 | -11 | -3 | 11 | nt | 1
Cc1ccc(NS(=O)(=O)c2cccs2)nc1 | -4 | 7 | 2 | 30* | -3 | 5
O=[N+]([O-])c1cc(-c2ccccc2)cc([N+](=O)[O-])c1O | 6 | 6 | 1 | -9 | 14 | -11
CCc1noc(C)c1C(=O)Nc1ccc(S(=O)(=O)N2CCCC(C)C2)cc1 (stereo not drawn) | 42* | 4 | -4 | -2 | -2 | 0
COc1ccc(NC(=O)Nc2ccc3c(c2)C(=O)N([C@H](C)CO)C[C@@H](C)[C@H](CN(C)S(=O)(=O)c2cccs2)O3)cc1 | -1 | nt | nt | nt | nt | nt
C[C@@H]1CN([C@@H](C)CO)C(=O)c2cc(NC(=O)Nc3ccccc3)ccc2O[C@@H]1CN(C)Cc1ccc2c(c1)OCO2 | 54* | nt | nt | nt | nt | nt
Cc1ccc(S(=O)(=O)N(C)C[C@H]2Oc3ccc(NC(=O)Nc4ccccc4)cc3C(=O)N([C@H](C)CO)C[C@@H]2C)cc1 | 3 | nt | nt | nt | nt | nt
C[C@@H]1CN([C@H](C)CO)C(=O)c2cc(NS(=O)(=O)c3cccs3)ccc2O[C@@H](C)CCCCO[C@@H]1CN(C)Cc1ccc(C(=O)O)cc1 | 1 | nt | nt | nt | nt | nt
COCC#Cc1ccc2c(c1)O[C@H](CN(C)S(=O)(=O)c1ccc(C)cc1)[C@@H](C)CN([C@H](C)CO)S2(=O)=O | 0 | nt | nt | nt | nt | nt
CCc1nnc(NC(=O)c2ccc(COc3ccccc3C)o2)s1 | 2 | -1 | 5 | 7 | -2 | 9
CCOc1ccc(C2C3=C(CCCC3=O)Nc3ccc4ncccc4c32)cc1 (stereo not drawn) | 3 | -14 | 1 | -1 | -6 | -6
CCS(=O)(=O)N1[C@H](C#N)[C@H](c2ccc(C#Cc3ccccc3F)cc2)[C@@H]1CO | 0 | nt | nt | nt | nt | nt
COc1ccc(N(C)S(=O)(=O)c2cccc(C(=O)NCC(c3ccco3)N3CCCC3)c2)cc1 (stereo not drawn) | -1 | -2 | 3 | -2 | 1 | -5
CCOc1ccccc1/C=C(\C(=O)O)c1ccc(S(=O)(=O)N2CCCCC2)s1 | 36* | -19 | 5 | 3 | 13 | -2
CCCNC(=O)C[C@H]1CC[C@@H]2[C@H](COc3ccc(NC(=O)NCC)cc3C(=O)N2C)O1 | -1 | nt | nt | nt | nt | nt
COc1cccc(NC(=O)N(C)C[C@H]2Oc3cc(-c4cccc(C(=O)N(C)C)c4)ccc3S(=O)(=O)N([C@H](C)CO)C[C@@H]2C)c1 | 1 | nt | nt | nt | nt | nt
Cc1cccc(NC(=S)N(CCCN2CCOCC2)Cc2cn(C)c3ccccc23)c1 | nt | -4 | 0 | 42* | 35 | 1
COc1ccc(S(=O)(=O)N(C)C[C@H]2Oc3ccc(NS(=O)(=O)c4ccc(F)cc4)cc3CC(=O)N([C@@H](C)CO)C[C@@H]2C)cc1 | 4 | nt | nt | nt | nt | nt
CCOC(=O)CC[C@H]1CC[C@]2(CCCN(S(=O)(=O)C3CCCCC3)C2)O1 | nt | -7 | 4 | 42* | nt | -3
Fc1cccc(Nc2nc(-c3ccncc3)nc3ccccc23)c1 | 53* | -3 | 1 | -5 | -1 | 1
